Experiments:
[1] = target: Cytochrome P450 3A4 (Homo sapiens, UniProt P08684); test: Inhibition of recombinant human CYP3A4 expressed in Escherichia coli using VG as probe substrate incubated for 15 to 60 mins by fluorometric assay; type: ADME
[2] = Oral bioavailability in Wistar Han rat at 3 mg/kg measured upto 24 hrs by HPLC-MS/MS analysis; conditions: in vivo
[3] = Cmax in Wistar Han rat at 1 mg/kg, po measured upto 24 hrs by HPLC-MS/MS analysis; type: ADME, organism-based; parameters: route oral, dose 1 mg/kg, time <=24; conditions: in vivo
Outline: (§1)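 Oral suspension in 1% (w/v) hydroxypropylmethyl cellulose in water; male rats (n = 3) and male dogs (n = 4). AUC taken from 0 h to last quantifiable time point; Cmax is maximum observed plasma concentration; Tmax reported as median. Mean ± SD.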

[4] = Unbound fraction in Beagle dog blood at 100 to 1000 ng/ml by LC-MS/MS-based rapid equilibrium dialysis method; type: ADME, tissue-based, Canis lupus familiaris; conditions: dose 100-1000 ng/ml
Outline: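 Whole blood (male Balb/C mouse, male Wistar Han rat, male Beagle dog; human from one unmedicated donor) spiked to nominal 100 and 1000 ng/mL; 10 min at 37 °C, then rapid equilibrium dialysis against PBS 4 h at 37 °C, 100 rpm. Matrix-matched acetonitrile extraction, LC-MS/MS; mean of n = 6.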

[5] = Tmax in Wistar Han rat at 1 mg/kg, po measured upto 24 hrs by HPLC-MS/MS analysis; type: ADME, organism-based; conditions: in vivo; outline: as §1
[6] = target: Cytochrome P450 2C9 (Homo sapiens, UniProt P11712)
Cytochrome P450 2C9, sequence (P11712 whole entry): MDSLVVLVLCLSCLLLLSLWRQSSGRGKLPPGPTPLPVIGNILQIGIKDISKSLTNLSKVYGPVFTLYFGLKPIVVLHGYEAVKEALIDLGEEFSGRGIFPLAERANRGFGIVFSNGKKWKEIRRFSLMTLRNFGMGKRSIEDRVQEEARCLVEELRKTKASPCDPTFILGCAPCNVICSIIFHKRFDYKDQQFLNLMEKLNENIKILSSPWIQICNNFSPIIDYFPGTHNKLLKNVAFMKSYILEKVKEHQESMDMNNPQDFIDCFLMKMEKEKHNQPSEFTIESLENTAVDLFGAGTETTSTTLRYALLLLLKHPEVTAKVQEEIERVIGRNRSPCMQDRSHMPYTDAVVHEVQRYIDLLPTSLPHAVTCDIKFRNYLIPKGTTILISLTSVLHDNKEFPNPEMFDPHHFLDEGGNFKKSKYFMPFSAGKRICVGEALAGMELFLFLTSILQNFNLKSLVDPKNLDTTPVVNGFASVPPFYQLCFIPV

[7] = Total blood clearance in Beagle dog at 1 mg/kg/hr, iv measured upto 28 hrs by LC-MS/MS analysis relative to hepatic blood flow; type: ADME, organism-based, Canis lupus familiaris; conditions: in vivo
[8] = Oral bioavailability in CD1 mouse at 3 mg/kg measured upto 8 hrs by LC-MS/MS analysis; type: ADME, organism-based; conditions: in vivo
Outline: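 Naive male CD1 mice (n = 3) given 3 mg/kg by oral gavage as suspension in 1% (w/v) methylcellulose 400, 0.6 mg/mL. Tail-vein blood to 8 h plus terminal cardiac sample at 12 h; LC-MS/MS, LLQ 5 ng/mL.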

[9] = target: Cytochrome P450 2C19 (Homo sapiens, UniProt P33261); test: Inhibition of recombinant human CYP2C19 expressed in Escherichia coli using BMC as probe substrate incubated for 15 to 60 mins by fluorometric assay; type: ADME
Cytochrome P450 2C19, sequence (P33261 whole entry): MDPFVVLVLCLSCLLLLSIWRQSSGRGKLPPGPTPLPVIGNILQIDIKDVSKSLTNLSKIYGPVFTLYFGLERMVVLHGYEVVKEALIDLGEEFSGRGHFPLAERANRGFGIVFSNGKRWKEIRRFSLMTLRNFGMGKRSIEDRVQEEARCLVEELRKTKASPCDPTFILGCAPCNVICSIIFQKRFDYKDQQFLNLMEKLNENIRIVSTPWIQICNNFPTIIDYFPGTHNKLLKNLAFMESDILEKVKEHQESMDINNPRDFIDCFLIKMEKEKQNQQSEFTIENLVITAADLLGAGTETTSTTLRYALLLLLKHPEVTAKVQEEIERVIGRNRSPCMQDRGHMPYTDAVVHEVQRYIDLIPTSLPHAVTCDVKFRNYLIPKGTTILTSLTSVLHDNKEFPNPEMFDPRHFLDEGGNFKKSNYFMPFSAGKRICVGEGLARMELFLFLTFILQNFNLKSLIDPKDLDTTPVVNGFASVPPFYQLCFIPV
Outline: (§2)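 Recombinant human CYPs coexpressed with NADPH reductase in E. coli bactosomes (0.1 mg protein/mL); profluorescent substrates ER (1A2), BMC (2C19), MMC (2D6), VividGreen or VividRed (3A4).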

[10] = target: Cytochrome P450 2D6 (Homo sapiens, UniProt P10635); test: Inhibition of recombinant human CYP2D6 expressed in Escherichia coli using MMC as probe substrate incubated for 15 to 60 mins by fluorometric assay; type: ADME; outline: as §2
Cytochrome P450 2D6, sequence (P10635 whole entry): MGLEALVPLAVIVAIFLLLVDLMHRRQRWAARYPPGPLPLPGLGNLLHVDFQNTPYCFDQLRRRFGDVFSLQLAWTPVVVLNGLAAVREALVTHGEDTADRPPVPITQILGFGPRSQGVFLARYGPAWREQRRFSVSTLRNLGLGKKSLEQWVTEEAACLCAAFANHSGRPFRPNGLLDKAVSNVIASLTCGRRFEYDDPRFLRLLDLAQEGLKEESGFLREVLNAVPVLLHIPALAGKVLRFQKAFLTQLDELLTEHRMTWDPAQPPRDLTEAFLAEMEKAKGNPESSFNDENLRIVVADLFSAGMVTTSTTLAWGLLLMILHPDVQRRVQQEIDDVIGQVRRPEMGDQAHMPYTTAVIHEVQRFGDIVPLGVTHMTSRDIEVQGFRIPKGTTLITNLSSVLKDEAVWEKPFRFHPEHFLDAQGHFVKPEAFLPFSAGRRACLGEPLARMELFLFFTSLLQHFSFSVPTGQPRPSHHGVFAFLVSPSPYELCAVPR

[11] = Oral bioavailability in Beagle dog at 3 mg/kg measured upto 24 hrs by HPLC-MS/MS analysis; conditions: in vivo
[12] = Total blood clearance in Wistar Han rat at 1 mg/kg/hr, iv measured upto 26 hrs by LC-MS/MS analysis relative to hepatic blood flow; type: ADME, organism-based; conditions: in vivo
[13] = Tmax in Beagle dog at 5 mg/kg, po measured upto 24 hrs by HPLC-MS/MS analysis; type: ADME, organism-based, Canis lupus familiaris; conditions: in vivo; outline: as §1

Cytochrome P450 3A4, sequence (P08684 whole entry): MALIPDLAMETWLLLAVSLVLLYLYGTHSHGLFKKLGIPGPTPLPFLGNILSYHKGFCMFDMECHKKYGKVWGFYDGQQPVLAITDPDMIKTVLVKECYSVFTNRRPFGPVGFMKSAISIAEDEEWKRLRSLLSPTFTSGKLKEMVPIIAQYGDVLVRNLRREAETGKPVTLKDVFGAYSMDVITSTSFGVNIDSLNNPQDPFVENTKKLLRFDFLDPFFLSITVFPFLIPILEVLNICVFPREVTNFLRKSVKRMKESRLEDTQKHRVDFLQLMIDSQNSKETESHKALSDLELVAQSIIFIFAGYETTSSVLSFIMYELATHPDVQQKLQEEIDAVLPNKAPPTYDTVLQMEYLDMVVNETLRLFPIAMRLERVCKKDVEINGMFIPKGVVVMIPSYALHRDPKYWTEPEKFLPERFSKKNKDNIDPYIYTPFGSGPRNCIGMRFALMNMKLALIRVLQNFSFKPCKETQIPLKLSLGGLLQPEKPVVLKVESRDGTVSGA

- IC50 [1]: 25.1 µM
- bioavailability [2]: 74%
- Cmax [3]: 125 ng/mL
- fraction unbound [4]: 0.24
- Tmax [5]: 60 min
- IC50 [6]: > 50 µM
- CLH [7]: 68%
- bioavailability [8]: 51%
- IC50 [9]: > 50 µM
- IC50 [10]: > 50 µM
- F [11]: 31%
- CLH [12]: 22%
- Tmax [13]: 45 min
SMILES: COC[C@@H](C)n1c(C2CCOCC2)nc2cnc3cc(-c4c(C)noc4C)c(OC)cc3c21
